Test results published in ChEMBL document CHEMBL1123045, “Synthesis of high specific activity [75Br]- and [77Br]bromperidol and tissue distribution studies in the rat” (J Med Chem, 1985).

Legend:
Rattus norvegicus [1] = assay: Distribution in brain of rat, 30 min after intravenous administered, injected dose/gm; assay type: ADME, organism-based; settings: in vivo, 0.5 h
Procedure, shortened: (§1)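 [77Br]Bromperidol at high specific activity (50-100 µCi in 0.1 mL 0.9% NaCl, pH 3) given into the femoral vein of 300-320-g female Sprague-Dawley rats under light ether anesthesia. At each time point, groups of five were decapitated after cardiac-puncture blood sampling. Organs were dissected, blotted, weighed and gamma-counted against an injectate standard. Values are % injected dose/g, mean ± SD, n=5.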

Rattus norvegicus [2] = assay: Distribution in rat spleen 8 hr after intravenous administration, injected dose/gm; assay type: ADME, organism-based; settings: in vivo
Procedure, shortened: (§2)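 Female Sprague-Dawley rats (300-320 g) under light ether anesthesia received a single injection of [77Br]-labeled tracer (50-100 µCi in 0.1 mL 0.9% NaCl, pH 3) into the femoral vein. Groups of five were decapitated at set times after a cardiac-puncture blood sample. Organs were dissected, blotted and weighed, and counted in a NaI(Tl) well γ-counter. Values are %ID/g against an injectate standard, mean ± SD (n=5).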

Rattus norvegicus [3] = assay: Distribution in rat fat 5 min after intravenous administration, injected dose/gm; assay type: ADME, organism-based, Adipose tissue; settings: in vivo; procedure, shortened: as §1
Rattus norvegicus [4] = assay: Distribution in rat skin 8 hr after intravenous administration, injected dose/gm; assay type: ADME, organism-based; settings: in vivo; procedure, shortened: as §2
Rattus norvegicus [5] = assay: Distribution in blood of rat, 4 hr after intravenous administration, injected dose/gm; assay type: ADME, organism-based; settings: in vivo; procedure, shortened: as §1
Rattus norvegicus [6] = assay: Distribution in rat fat 4 hr after intravenous administration, injected dose/gm; assay type: ADME, organism-based, Adipose tissue; settings: in vivo; procedure, shortened: as §1
Rattus norvegicus [7] = assay: Distribution in rat uterus 2 hr after intravenous administration, injected dose/gm; assay type: ADME, organism-based; settings: in vivo; procedure, shortened: as §2
Rattus norvegicus [8] = assay: Distribution in rat muscle 5 min after intravenous administration, injected dose/gm; assay type: ADME, organism-based, Muscle tissue; settings: in vivo; procedure, shortened: as §2
Rattus norvegicus [9] = assay: Distribution in rat lungs 30 min after intravenous administration, injected dose/gm; assay type: ADME, organism-based, Lung; settings: in vivo, 0.5 h; procedure, shortened: as §2
Rattus norvegicus [10] = assay: Distribution in rat intestine 2 hr after intravenous administration, injected dose/gm; assay type: ADME, organism-based; settings: in vivo; procedure, shortened: as §1
Rattus norvegicus [11] = assay: Distribution in rat uterus 8 hr after intravenous administration, injected dose/gm; assay type: ADME, organism-based; settings: in vivo; procedure, shortened: as §2
Rattus norvegicus [12] = assay: Distribution in rat skin 15 min after intravenous administration, injected dose/gm; assay type: ADME, organism-based; settings: in vivo, 0.25 h; procedure, shortened: as §2
Rattus norvegicus [13] = assay: Distribution in rat muscle 4 hr after intravenous administration, injected dose/gm; assay type: ADME, organism-based, Muscle tissue; settings: in vivo; procedure, shortened: as §2
Rattus norvegicus [14] = assay: Distribution in rat kidney, 1 hr after intravenous administration, injected dose/gm; assay type: ADME, organism-based; settings: in vivo; procedure, shortened: as §1
Rattus norvegicus [15] = assay: Distribution in rat muscle 30 min after intravenous administration, injected dose/gm; assay type: ADME, organism-based, Muscle tissue; settings: in vivo, 0.5 h; procedure, shortened: as §2
Rattus norvegicus [16] = assay: Distribution in blood of rat, 15 min after intravenous administration, injected dose/gm; assay type: ADME, organism-based; settings: in vivo, 0.25 h; procedure, shortened: as §1
Rattus norvegicus [17] = assay: Distribution in blood of rat, 30 min after intravenous administration, injected dose/gm; assay type: ADME, organism-based; settings: in vivo, 0.5 h; procedure, shortened: as §1
Rattus norvegicus [18] = assay: Distribution in rat fat 8 hr after intravenous administration, injected dose/gm; assay type: ADME, organism-based, Adipose tissue; settings: in vivo; procedure, shortened: as §1
Rattus norvegicus [19] = assay: Distribution in rat intestine 15 min after intravenous administration, injected dose/gm; assay type: ADME, organism-based; settings: in vivo, 0.25 h; procedure, shortened: as §1
Rattus norvegicus [20] = assay: Distribution in rat liver 4 hr after intravenous administration, injected dose/gm; assay type: ADME, organism-based; settings: in vivo; procedure, shortened: as §2
Rattus norvegicus [21] = assay: Distribution in rat skin 6 hr after intravenous administration, injected dose/gm; assay type: ADME, organism-based; settings: in vivo; procedure, shortened: as §2
Rattus norvegicus [22] = assay: Distribution in rat skin 4 hr after intravenous administration, injected dose/gm; assay type: ADME, organism-based; settings: in vivo; procedure, shortened: as §2
Rattus norvegicus [23] = assay: Distribution in rat pancreas 2 hr after intravenous administration, injected dose/gm; assay type: ADME, organism-based; settings: in vivo; procedure, shortened: as §2
Rattus norvegicus [24] = assay: Distribution in rat muscle 6 hr after intravenous administration, injected dose/gm; assay type: ADME, organism-based, Muscle tissue; settings: in vivo; procedure, shortened: as §2
Rattus norvegicus [25] = assay: Distribution in rat kidney, 15 min after intravenous administration, injected dose/gm; assay type: ADME, organism-based; settings: in vivo, 0.25 h; procedure, shortened: as §1
Rattus norvegicus [26] = assay: Distribution in rat pancreas 1 hr after intravenous administration, injected dose/gm; assay type: ADME, organism-based; settings: in vivo; procedure, shortened: as §2
Rattus norvegicus [27] = assay: Distribution in rat intestine 8 hr after intravenous administration, injected dose/gm; assay type: ADME, organism-based; settings: in vivo; procedure, shortened: as §1
Rattus norvegicus [28] = assay: Distribution in rat liver 6 hr after intravenous administration, injected dose/gm; assay type: ADME, organism-based; settings: in vivo; procedure, shortened: as §2
Rattus norvegicus [29] = assay: Distribution in rat intestine 1 hr after intravenous administration, injected dose/gm; assay type: ADME, organism-based; settings: in vivo; procedure, shortened: as §1
Rattus norvegicus [30] = assay: Distribution in rat muscle 1 hr after intravenous administration, injected dose/gm; assay type: ADME, organism-based, Muscle tissue; settings: in vivo; procedure, shortened: as §2
Rattus norvegicus [31] = assay: Distribution in rat skin 2 hr after intravenous administration, injected dose/gm; assay type: ADME, organism-based; settings: in vivo; procedure, shortened: as §2
Rattus norvegicus [32] = assay: Distribution in brain of rat, 4 hr after intravenous administered, injected dose/gm; assay type: ADME, organism-based; settings: in vivo; procedure, shortened: as §1
Rattus norvegicus [33] = assay: Distribution in rat liver 15 min after intravenous administration, injected dose/gm; assay type: ADME, organism-based; settings: in vivo, 0.25 h; procedure, shortened: as §1
Rattus norvegicus [34] = assay: Distribution in rat liver 5 min after intravenous administration, injected dose/gm; assay type: ADME, organism-based; settings: in vivo; procedure, shortened: as §2
Rattus norvegicus [35] = assay: Distribution in rat heart 15 min after intravenous administration, injected dose/gm; assay type: ADME, organism-based; settings: in vivo, 0.25 h; procedure, shortened: as §1
Rattus norvegicus [36] = assay: Distribution in rat kidney, 2 hr after intravenous administration, injected dose/gm; assay type: ADME, organism-based; settings: in vivo; procedure, shortened: as §1
Rattus norvegicus [37] = assay: Distribution in rat muscle 8 hr after intravenous administration, injected dose/gm; assay type: ADME, organism-based, Muscle tissue; settings: in vivo; procedure, shortened: as §2
Rattus norvegicus [38] = assay: Distribution in rat fat 6 hr after intravenous administration, injected dose/gm; assay type: ADME, organism-based, Adipose tissue; settings: in vivo; procedure, shortened: as §1
Rattus norvegicus [39] = assay: Distribution in blood of rat, 2 hr after intravenous administration, injected dose/gm; assay type: ADME, organism-based; settings: in vivo; procedure, shortened: as §1
Rattus norvegicus [40] = assay: Distribution in rat liver 1 hr after intravenous administration, injected dose/gm; assay type: ADME, organism-based; settings: in vivo; procedure, shortened: as §1
Rattus norvegicus [41] = assay: Distribution in rat heart 4 hr after intravenous administration, injected dose/gm; assay type: ADME, organism-based; settings: in vivo; procedure, shortened: as §1
Rattus norvegicus [42] = assay: Distribution in rat skin 5 min after intravenous administration, injected dose/gm; assay type: ADME, organism-based; settings: in vivo; procedure, shortened: as §2
Rattus norvegicus [43] = assay: Distribution in rat intestine 30 min after intravenous administration, injected dose/gm; assay type: ADME, organism-based; settings: in vivo, 0.5 h; procedure, shortened: as §1
Rattus norvegicus [44] = assay: Distribution in rat liver 2 hr after intravenous administration, injected dose/gm; assay type: ADME, organism-based; settings: in vivo; procedure, shortened: as §1
Rattus norvegicus [45] = assay: Distribution in rat heart 6 hr after intravenous administration, injected dose/gm; assay type: ADME, organism-based; settings: in vivo; procedure, shortened: as §1
Rattus norvegicus [46] = assay: Distribution in rat lungs 4 hr after intravenous administration, injected dose/gm; assay type: ADME, organism-based, Lung; settings: in vivo; procedure, shortened: as §2
Rattus norvegicus [47] = assay: Distribution in brain of rat, 8 hr after intravenous administered, injected dose/gm; assay type: ADME, organism-based; settings: in vivo; procedure, shortened: as §1
Rattus norvegicus [48] = assay: Distribution in rat kidney, 8 hr after intravenous administration, injected dose/gm; assay type: ADME, organism-based; settings: in vivo; procedure, shortened: as §1
Rattus norvegicus [49] = assay: Distribution in rat fat 15 min after intravenous administration, injected dose/gm; assay type: ADME, organism-based, Adipose tissue; settings: in vivo, 0.25 h; procedure, shortened: as §1
Rattus norvegicus [50] = assay: Distribution in rat uterus 15 min after intravenous administration, injected dose/gm; assay type: ADME, organism-based; settings: in vivo, 0.25 h; procedure, shortened: as §2

O=C(CCCN1CCC(O)(c2ccc(Br)cc2)CC1)c1ccc(F)cc1 [BROMPERIDOL]
Distribution (Rattus norvegicus [1]): 2.82% | Distribution (Rattus norvegicus [2]): 1.86% | Distribution (Rattus norvegicus [3]): 0.05% | Distribution (Rattus norvegicus [4]): 0.14% | Distribution (Rattus norvegicus [5]): 0.06% | Distribution (Rattus norvegicus [6]): 0.15% | Distribution (Rattus norvegicus [7]): 1.07% | Distribution (Rattus norvegicus [8]): 0.32% | Distribution (Rattus norvegicus [9]): 5.8% | Distribution (Rattus norvegicus [10]): 0.82% | Distribution (Rattus norvegicus [11]): 1.15% | Distribution (Rattus norvegicus [12]): 0.19% | Distribution (Rattus norvegicus [13]): 0.12% | Distribution (Rattus norvegicus [14]): 4.11% | Distribution (Rattus norvegicus [15]): 0.23% | Distribution (Rattus norvegicus [16]): 0.11% | Distribution (Rattus norvegicus [17]): 0.08% | Distribution (Rattus norvegicus [18]): 0.18% | Distribution (Rattus norvegicus [19]): 0.91% | Distribution (Rattus norvegicus [20]): 4.08% | Distribution (Rattus norvegicus [21]): 0.14% | Distribution (Rattus norvegicus [22]): 0.14% | Distribution (Rattus norvegicus [23]): 3.76% | Distribution (Rattus norvegicus [24]): 0.13% | Distribution (Rattus norvegicus [25]): 4.69% | Distribution (Rattus norvegicus [26]): 4.23% | Distribution (Rattus norvegicus [27]): 0.85% | Distribution (Rattus norvegicus [28]): 4.16% | Distribution (Rattus norvegicus [29]): 0.89% | Distribution (Rattus norvegicus [30]): 0.18% | Distribution (Rattus norvegicus [31]): 0.17% | Distribution (Rattus norvegicus [32]): 1.61% | Distribution (Rattus norvegicus [33]): 2.19% | Distribution (Rattus norvegicus [34]): 1.03% | Distribution (Rattus norvegicus [35]): 1.37% | Distribution (Rattus norvegicus [36]): 2.93% | Distribution (Rattus norvegicus [37]): 0.1% | Distribution (Rattus norvegicus [38]): 0.19% | Distribution (Rattus norvegicus [39]): 0.05% | Distribution (Rattus norvegicus [40]): 2.99% | Distribution (Rattus norvegicus [41]): 0.36% | Distribution (Rattus norvegicus [42]): 0.15% | Distribution (Rattus norvegicus [43]): 0.83% | Distribution (Rattus norvegicus [44]): 3.16% | Distribution (Rattus norvegicus [45]): 0.39% | Distribution (Rattus norvegicus [46]): 1.59% | Distribution (Rattus norvegicus [47]): 1.29% | Distribution (Rattus norvegicus [48]): 1.77% | Distribution (Rattus norvegicus [49]): 0.16% | Distribution (Rattus norvegicus [50]): 2.24%
